Reference: ChEMBL document CHEMBL3865797, “Design, synthesis and biological evaluation of berberine-benzimidazole hybrids as new type of potentially DNA-targeting antimicrobial agents” (Eur J Med Chem, 2016)
Converted amounts (≈) assume the structure as drawn.

How the values were obtained:
[1] = test system: Proteus vulgaris; assay: Antibacterial activity against Bacillus proteus ATCC 13315 measured after 24 hrs by two-fold serial dilution method; format: functional; settings: ATCC 13315, 24 h
Summary of the method: (§1)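 MIC by two-fold serial broth microdilution in 96-well plates, following NCCLS recommendations. Chloromycin, norfloxacin and fluconazole serve as reference drugs. The MIC is read as the lowest concentration that inhibits growth, in µg/mL.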

[2] = test system: Escherichia coli; assay: Antibacterial activity against Escherichia coli JM109 measured after 24 hrs by two-fold serial dilution method; format: functional; settings: JM109, 24 h; summary of the method: as §1
[3] = test system: Bacillus subtilis; assay: Antibacterial activity against Bacillus subtilis measured after 24 hrs by two-fold serial dilution method; format: functional; summary of the method: as §1
[4] = test system: Micrococcus luteus; assay: Antibacterial activity against Micrococcus luteus ATCC 4698 measured after 24 hrs by two-fold serial dilution method; format: functional; settings: NCTC 2665, 24 h; summary of the method: as §1
[5] = test system: Candida albicans; assay: Antifungal activity against Candida albicans ATCC 76615 measured after 24 hrs by two-fold serial dilution method; format: functional; settings: ATCC 76615, 24 h; summary of the method: as §1
[6] = test system: Staphylococcus aureus; assay: Antibacterial activity against Staphylococcus aureus ATCC 25923 measured after 24 hrs by two-fold serial dilution method; format: functional; settings: ATCC 25923, 24 h; summary of the method: as §1
[7] = test system: Salmonella typhi; assay: Antibacterial activity against Salmonella typhi measured after 24 hrs by two-fold serial dilution method; format: functional, Salmonella enterica subsp. enterica serovar Typhi; settings: Salmonella enterica
Summary of the method: (§2)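 Two-fold serial dilution in 96-well microtest plates following NCCLS guidance (micro broth dilution). Chloromycin and norfloxacin serve as positive controls. MIC is reported in µg/mL.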

[8] = test system: Aspergillus flavus; assay: Antifungal activity against Aspergillus flavus measured after 24 hrs by two-fold serial dilution method; format: functional; summary of the method: as §1
[9] = test system: Staphylococcus aureus; assay: Antibacterial activity against methicillin-resistant Staphylococcus aureus N315 measured after 24 hrs by two-fold serial dilution method; format: functional; settings: N315, 24 h; summary of the method: as §2
[10] = Antifungal activity against Saccharomyces cerevisiae measured after 24 hrs by two-fold serial dilution method; format: functional; summary of the method: as §1
[11] = Antifungal activity against Candida utilis measured after 24 hrs by two-fold serial dilution method; format: functional; settings: Cyberlindnera jadinii; summary of the method: as §1
[12] = test system: Pseudomonas aeruginosa; assay: Antibacterial activity against Pseudomonas aeruginosa measured after 24 hrs by two-fold serial dilution method; format: functional; summary of the method: as §1

Row | Structure (SMILES) | MIC [1] | MIC [2] | MIC [3] | MIC [4] | MIC80 [5] | MIC [6] | MIC [7] | MIC80 [8] | MIC [9] | MIC80 [10] | MIC80 [11] | MIC [12]
1 | CCCCCCCCCCn1c(COc2c(OC)ccc3cc4[n+](cc23)CCc2cc3c(cc2-4)OCO3)nc2ccccc21.[Cl-] | 512 µg/mL | 32 µg/mL | 32 µg/mL | 32 µg/mL | 8 µg/mL | 16 µg/mL | 2 µg/mL | 8 µg/mL | 16 µg/mL | 512 µg/mL | 8 µg/mL | 16 µg/mL
2 | CCn1cc(C(=O)O)c(=O)c2cc(F)c(N3CCNCC3)cc21 [NORFLOXACIN] | 8 µg/mL (≈ 25.1 µM) | 1 µg/mL (≈ 3.13 µM) | 4 µg/mL (≈ 12.5 µM) | 2 µg/mL (≈ 6.26 µM) |  | 2 µg/mL (≈ 6.26 µM) | 4 µg/mL (≈ 12.5 µM) |  | 8 µg/mL (≈ 25.1 µM) |  |  | 16 µg/mL (≈ 50.1 µM)
3 | COc1ccc2cc3[n+](cc2c1OCc1nc2ccc(F)cc2[nH]1)CCc1cc2c(cc1-3)OCO2.[Cl-] | 16 µg/mL | 32 µg/mL | 256 µg/mL | 16 µg/mL | 512 µg/mL | 8 µg/mL | 16 µg/mL | 32 µg/mL | 512 µg/mL | 256 µg/mL | 64 µg/mL | 256 µg/mL
4 | COc1ccc2cc3[n+](cc2c1OCc1nc2ccccc2n1Cc1ccc([N+](=O)[O-])cc1)CCc1cc2c(cc1-3)OCO2.[Cl-] | 32 µg/mL | 32 µg/mL | 512 µg/mL | 32 µg/mL | 128 µg/mL | 64 µg/mL | 256 µg/mL | 64 µg/mL | 512 µg/mL | 128 µg/mL | 32 µg/mL | 512 µg/mL
5 | CCCn1c(COc2c(OC)ccc3cc4[n+](cc23)CCc2cc3c(cc2-4)OCO3)nc2ccccc21.[Cl-] | 256 µg/mL | 256 µg/mL | 64 µg/mL | 32 µg/mL | 64 µg/mL | 128 µg/mL | 4 µg/mL | 16 µg/mL | 4 µg/mL | 512 µg/mL | 16 µg/mL | 64 µg/mL
6 | COc1ccc2cc3[n+](cc2c1OCc1nc2ccccc2n1Cc1cccc(F)c1)CCc1cc2c(cc1-3)OCO2.[Cl-] | 128 µg/mL | 512 µg/mL | 512 µg/mL | 16 µg/mL | 512 µg/mL | 512 µg/mL | 256 µg/mL | 32 µg/mL | 512 µg/mL | 256 µg/mL | 8 µg/mL | 256 µg/mL
7 | COc1ccc2cc3[n+](cc2c1OCc1nc2ccccc2n1Cc1ccccc1F)CCc1cc2c(cc1-3)OCO2.[Cl-] | 128 µg/mL | 128 µg/mL | 256 µg/mL | 8 µg/mL | 512 µg/mL | 2 µg/mL | 4 µg/mL | 8 µg/mL | 512 µg/mL | 128 µg/mL | 4 µg/mL | 512 µg/mL
8 | COc1ccc2cc3[n+](cc2c1OCc1nc2ccccc2n1Cc1cccc(Cl)c1)CCc1cc2c(cc1-3)OCO2.[Cl-] | 128 µg/mL | 512 µg/mL | 512 µg/mL | 16 µg/mL | 512 µg/mL | 512 µg/mL | 256 µg/mL | 32 µg/mL | 512 µg/mL | 512 µg/mL | 16 µg/mL | 256 µg/mL
9 | CCCCCCCCn1c(COc2c(OC)ccc3cc4[n+](cc23)CCc2cc3c(cc2-4)OCO3)nc2ccccc21.[Cl-] | 512 µg/mL | 512 µg/mL | 8 µg/mL | 64 µg/mL | 16 µg/mL | 8 µg/mL | 32 µg/mL | 256 µg/mL | 64 µg/mL | 512 µg/mL | 32 µg/mL | 8 µg/mL
10 | OC(Cn1cncn1)(Cn1cncn1)c1ccc(F)cc1F [FLUCONAZOLE] |  |  |  |  | 1 µg/mL (≈ 3.27 µM) |  |  | 256 µg/mL (≈ 836 µM) |  | 16 µg/mL (≈ 52.2 µM) | 8 µg/mL (≈ 26.1 µM) | 
11 | COc1ccc2cc3[n+](cc2c1OCc1nc2ccccc2n1Cc1ccc(Cl)cc1Cl)CCc1cc2c(cc1-3)OCO2.[Cl-] | 8 µg/mL | 16 µg/mL | 512 µg/mL | 16 µg/mL | 512 µg/mL | 64 µg/mL | 16 µg/mL | 16 µg/mL | 4 µg/mL | 512 µg/mL | 2 µg/mL | 32 µg/mL
12 | CCCCCCCCCCCCn1c(COc2c(OC)ccc3cc4[n+](cc23)CCc2cc3c(cc2-4)OCO3)nc2ccccc21.[Cl-] | 512 µg/mL | 16 µg/mL | 512 µg/mL | 128 µg/mL | 16 µg/mL | 8 µg/mL | 8 µg/mL | 128 µg/mL | 128 µg/mL | 512 µg/mL | 16 µg/mL | 512 µg/mL
13 | CCCCCCCCCCCCCCCCCCn1c(COc2c(OC)ccc3cc4[n+](cc23)CCc2cc3c(cc2-4)OCO3)nc2ccccc21.[Cl-] | 64 µg/mL | 512 µg/mL | 512 µg/mL | 512 µg/mL | 512 µg/mL | 512 µg/mL | 256 µg/mL | 512 µg/mL | 512 µg/mL | 512 µg/mL | 128 µg/mL | 512 µg/mL
14 | CCn1c(COc2c(OC)ccc3cc4[n+](cc23)CCc2cc3c(cc2-4)OCO3)nc2ccccc21.[Cl-] | 512 µg/mL | 64 µg/mL | 512 µg/mL | 64 µg/mL | 512 µg/mL | 512 µg/mL | 512 µg/mL | 256 µg/mL | 128 µg/mL | 512 µg/mL | 128 µg/mL | 512 µg/mL
15 | O=C(N[C@H](CO)[C@H](O)c1ccc([N+](=O)[O-])cc1)C(Cl)Cl [CHLORAMPHENICOL] | 32 µg/mL (≈ 99 µM) | 32 µg/mL (≈ 99 µM) | 32 µg/mL (≈ 99 µM) | 8 µg/mL (≈ 24.8 µM) |  | 16 µg/mL (≈ 49.5 µM) | 32 µg/mL (≈ 99 µM) |  | 16 µg/mL (≈ 49.5 µM) |  |  | 32 µg/mL (≈ 99 µM)
16 | COc1ccc2cc3[n+](cc2c1OCc1nc2ccc(Cl)cc2[nH]1)CCc1cc2c(cc1-3)OCO2.[Cl-] | 32 µg/mL | 512 µg/mL | 512 µg/mL | 128 µg/mL | 512 µg/mL | 64 µg/mL | 64 µg/mL | 32 µg/mL | 256 µg/mL | 512 µg/mL | 256 µg/mL | 512 µg/mL
17 | CCCCCCCCCCCCCCCCn1c(COc2c(OC)ccc3cc4[n+](cc23)CCc2cc3c(cc2-4)OCO3)nc2ccccc21.[Cl-] | 512 µg/mL | 64 µg/mL | 512 µg/mL | 128 µg/mL | 64 µg/mL | 256 µg/mL | 128 µg/mL | 128 µg/mL | 256 µg/mL | 512 µg/mL | 128 µg/mL | 128 µg/mL
18 | CCCCCn1c(COc2c(OC)ccc3cc4[n+](cc23)CCc2cc3c(cc2-4)OCO3)nc2ccccc21.[Cl-] | 128 µg/mL | 128 µg/mL | 32 µg/mL | 32 µg/mL | 32 µg/mL | 64 µg/mL | 4 µg/mL | 16 µg/mL | 16 µg/mL | 512 µg/mL | 8 µg/mL | 64 µg/mL
19 | COc1ccc2cc3[n+](cc2c1OCc1nc2ccccc2[nH]1)CCc1cc2c(cc1-3)OCO2.[Cl-] | 256 µg/mL | 512 µg/mL | 512 µg/mL | 32 µg/mL | 256 µg/mL | 512 µg/mL | 16 µg/mL | 32 µg/mL | 256 µg/mL | 512 µg/mL | 64 µg/mL | 256 µg/mL
20 | COc1ccc2cc3[n+](cc2c1OCc1nc2ccccc2n1Cc1ccc(F)cc1)CCc1cc2c(cc1-3)OCO2.[Cl-] | 32 µg/mL | 512 µg/mL | 512 µg/mL | 512 µg/mL | 512 µg/mL | 512 µg/mL | 8 µg/mL | 16 µg/mL | 512 µg/mL | 256 µg/mL | 8 µg/mL | 512 µg/mL
21 | COc1ccc2cc3[n+](cc2c1OCc1nc2ccccc2n1Cc1ccc(Cl)cc1)CCc1cc2c(cc1-3)OCO2.[Cl-] | 8 µg/mL | 2 µg/mL | 512 µg/mL | 8 µg/mL | 512 µg/mL | 32 µg/mL | 2 µg/mL | 4 µg/mL | 512 µg/mL | 512 µg/mL | 4 µg/mL | 512 µg/mL
